Active and inactive are the calls of the source. The calls are words filed in the database; no cut-off is given here.
Columns and labels:
A549 = assay: Inhibition of PGE2 biosynthesis in IL-1β stimulated human A549 cells incubated for 24 hrs by ELISA; details: dose 5-10 µM
[1] = biological target: T1, Polyunsaturated fatty acid 5-lipoxygenase (Homo sapiens) (UniProt P09917); assay: Inhibition of human recombinant 5-LO expressed in Escherichia coli BL21 using arachidonic acid as substrate assessed as residual activity at 10 uM preincubated for 10 mins followed by substrate addition and measured after 10 mins by RP-HPLC analysis relative to control; details: time 20.0 min
T1 sequence (whole entry): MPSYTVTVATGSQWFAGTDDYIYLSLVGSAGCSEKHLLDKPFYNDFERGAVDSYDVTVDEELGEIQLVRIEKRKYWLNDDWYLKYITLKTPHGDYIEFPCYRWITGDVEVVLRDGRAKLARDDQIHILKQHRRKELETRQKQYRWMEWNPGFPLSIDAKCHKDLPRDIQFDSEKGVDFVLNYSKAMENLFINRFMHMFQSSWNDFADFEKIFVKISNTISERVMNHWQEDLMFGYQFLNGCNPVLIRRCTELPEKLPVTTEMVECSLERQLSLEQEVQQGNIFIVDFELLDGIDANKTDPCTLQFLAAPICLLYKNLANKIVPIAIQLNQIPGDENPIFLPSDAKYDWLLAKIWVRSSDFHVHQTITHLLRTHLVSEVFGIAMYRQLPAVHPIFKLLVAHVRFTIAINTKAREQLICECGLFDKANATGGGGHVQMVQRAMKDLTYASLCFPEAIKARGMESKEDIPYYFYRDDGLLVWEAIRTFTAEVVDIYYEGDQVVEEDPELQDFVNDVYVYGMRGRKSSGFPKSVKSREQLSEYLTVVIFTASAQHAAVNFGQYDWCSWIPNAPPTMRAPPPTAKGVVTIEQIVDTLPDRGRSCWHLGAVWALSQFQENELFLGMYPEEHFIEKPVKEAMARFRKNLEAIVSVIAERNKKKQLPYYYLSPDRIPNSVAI

Macrophage = assay: Inhibition of 5-LO product formation in Staphylococcus aureus activated human monocyte derived macrophages at 10 uM preincubated for 15 mins followed by Staphylococcus aureus activation for 90 mins by UPLC-MS/MS analysis; type: functional, cell-based; details: time 105.0 min
Mus musculus [2] = assay: (§1) Anti-inflammatory activity against CD-1 mouse model of zymosan-induced peritonitis assessed as reduction in leucocyte recruitment in lavage fluid at 1 to 10 mg/kg, ip pretreated with zymosan for 30 mins followed by compound addition and measured after 4 to 24 hrs by TC10 automated cell counter analysis; type: functional, organism-based; details: dose 1-10 mg/kg, time 4-24 hrs
Summary of the method: (§2)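 Mice got zymosan 500 mg/kg i.p.; test compound was injected i.p. 30 min later. PBS-only controls were included, along with a dexamethasone (3 mg/kg) reference group. Peritoneal exudate was collected at 4 and 24 h. Total cells were counted, and IL-1β, IL-6, PGE2 and IL-10 were measured in exudate, normalized to exudate levels. Mean ± SD.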

J774.A1 [3] = assay: Modulation of IL-6 production in LPS-stimulated mouse J774.A1 cells at 1 uM incubated for 24 hrs by ELISA; type: functional, cell-based
Summary of the method: (§3)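 Murine J774A.1 macrophages were stimulated with LPS and exposed to test compounds. IL-6 and PGE2 released were measured in pg/mL. Mean ± SD.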

Mus musculus [4] = assay: Anti-inflammatory activity against CD-1 mouse model of zymosan-induced peritonitis assessed as reduction in IL-6 level at 10 mg/kg, ip pretreated with zymosan for 30 mins followed by compound addition and measured after 4 to 24 hrs by ELISA; type: functional, organism-based; details: time 4-24 hrs
Summary of the method: as §2

J774.A1 [5] = assay: Modulation of PGE2 production in LPS-stimulated mouse J774.A1 cells at 1 uM incubated for 24 hrs by ELISA; type: functional, cell-based
Summary of the method: as §3

Mus musculus [6] = assay: Anti-inflammatory activity against CD-1 mouse model of zymosan-induced peritonitis assessed as reduction in IL-1beta level at 10 mg/kg, ip pretreated with zymosan for 30 mins followed by compound addition and measured after 4 to 24 hrs by ELISA; type: functional, organism-based; details: time 4-24 hrs
Summary of the method: as §2

Mus musculus [7] = assay: Anti-inflammatory activity against CD-1 mouse model of zymosan-induced peritonitis assessed as reduction in PGE2 level at 10 mg/kg, ip pretreated with zymosan for 30 mins followed by compound addition and measured after 4 to 24 hrs by ELISA; type: functional, organism-based; details: time 4-24 hrs
Summary of the method: as §2

Mus musculus [8] = assay: Anti-inflammatory activity against CD-1 mouse model of zymosan-induced peritonitis assessed as reduction in IL-10 level at 10 mg/kg, ip pretreated with zymosan for 30 mins followed by compound addition and measured after 24 hrs by ELISA; type: functional, organism-based
Summary of the method: as §2

[9] = biological target: T2, Polyunsaturated fatty acid 5-lipoxygenase (Homo sapiens, UniProt P09917); assay: Inhibition of human recombinant 5-LO expressed in Escherichia coli BL21 using arachidonic acid as substrate preincubated for 10 mins followed by substrate addition and measured after 10 mins by RP-HPLC analysis
T2 sequence (P09917 whole entry): T1 sequence (whole entry)

Mus musculus [10] = assay: as §1, with “peritoneal cavity” for “lavage fluid”, “3” for “1 to 10”; type: functional, organism-based; details: time 4-24 hrs
Mus musculus [11] = assay: Anti-inflammatory activity against CD-1 mouse model of zymosan-induced peritonitis assessed as reduction in PGE2 level at 3 mg/kg, ip pretreated with zymosan for 30 mins followed by compound addition and measured after 4 to 24 hrs by ELISA; type: functional, organism-based; details: time 4-24 hrs
Mus musculus [12] = assay: Anti-inflammatory activity against CD-1 mouse model of zymosan-induced peritonitis assessed as reduction in IL-6 level at 3 mg/kg, ip pretreated with zymosan for 30 mins followed by compound addition and measured after 4 to 24 hrs by ELISA; type: functional, organism-based; details: time 4-24 hrs
Mus musculus [13] = assay: Anti-inflammatory activity against CD-1 mouse model of zymosan-induced peritonitis assessed as reduction in IL-1beta level at 3 mg/kg, ip pretreated with zymosan for 30 mins followed by compound addition and measured after 4 to 24 hrs by ELISA; type: functional, organism-based; details: time 4-24 hrs
Mus musculus [14] = assay: Anti-inflammatory activity against CD-1 mouse model of zymosan-induced peritonitis assessed as reduction in IL-10 level at 3 mg/kg, ip pretreated with zymosan for 30 mins followed by compound addition and measured after 24 hrs by ELISA; type: functional, organism-based

Activity [1] [%]	IC50 [9] [µM]	SMILES	inhibition (A549)	5-LO product formation inhibition (active/inactive) (Macrophage)	Activity (J774.A1 [3])	Activity (J774.A1 [5])	other results
75.9	–	Nc1ccccc1-c1ccc(-c2nnc(NC(=O)c3c(Cl)ccnc3Cl)s2)cc1	Dose-Dependent Effect	Active	–	–	–
–	42.8	Cc1cc(C(=O)Nc2nnc(-c3ccc(-c4ccccc4N)cc3)s2)cc(Cl)n1	Dose-Dependent Effect	Active	–	–	–

The next lines start with the compound.

SMILES	Activity [1] [%]	IC50 [9] [µM]	inhibition (A549)	5-LO product formation inhibition (active/inactive) (Macrophage)	Activity (J774.A1 [3])	Activity (J774.A1 [5])	other results
O=C(Nc1nnc(-c2ccc(-c3cccc(O)c3)cc2)s1)c1ccccc1Br	125	–	–	Active	Active	Active	Activity (Mus musculus [2]): Active; Activity (Mus musculus [4]): Active; Activity (Mus musculus [6]): Active; Activity (Mus musculus [7]): Active; Activity (Mus musculus [8]): Active
Nc1ccccc1-c1ccc(-c2nnc(NC(=O)c3ccccc3Br)s2)cc1	–	24.3	Dose-Dependent Effect	Active	inactive	Active	–
Cc1cc(C(=O)Nc2nnc(-c3ccc(-c4cccc(O)c4)cc3)s2)cc(Cl)n1	–	–	–	inactive	–	–	–
C[C@@H]1C[C@H]2[C@@H]3CCC4=CC(=O)C=C[C@]4(C)[C@@]3(F)[C@@H](O)C[C@]2(C)[C@@]1(O)C(=O)CO	–	–	–	–	–	–	Activity (Mus musculus [10]): Active; Activity (Mus musculus [11]): Active; Activity (Mus musculus [12]): Active; Activity (Mus musculus [13]): Active; Activity (Mus musculus [14]): Active
